{
  "source": "ChEMBL document CHEMBL5120742",
  "about": "“Multi-target weapons: diaryl-pyrazoline thiazolidinediones simultaneously targeting VEGFR-2 and HDAC cancer hallmarks” (RSC Med Chem, 2021)",
  "key": {"MCF7": {"test_system": "MCF7", "assay": "Antiproliferative activity against human MCF7 cells assessed as reduction in cell viability after 48 hrs by MTT assay", "assay_type": "functional, cell-based", "details": "MCF7, 48 h", "how_it_was_run": "(§1)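 MCF-7, K562, A549 and HT-29 lines were seeded in 96-well plates and kept overnight at 37 °C, 5% CO2, 95% humidity. They were then exposed to six concentrations (100 to 2.5) for 48 h. After PBS washes, MTT was added for 4 h at 37 °C and formazan was dissolved in DMSO. Absorbance was read at 570 nm. Survival is mean OD of treated wells over the negative control, and IC50 was derived from that.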"}, "Histone deacetylase 1": {"biological_target": "Histone deacetylase 1 (Homo sapiens, UniProt Q13547)", "sequence (Q13547 whole entry)": "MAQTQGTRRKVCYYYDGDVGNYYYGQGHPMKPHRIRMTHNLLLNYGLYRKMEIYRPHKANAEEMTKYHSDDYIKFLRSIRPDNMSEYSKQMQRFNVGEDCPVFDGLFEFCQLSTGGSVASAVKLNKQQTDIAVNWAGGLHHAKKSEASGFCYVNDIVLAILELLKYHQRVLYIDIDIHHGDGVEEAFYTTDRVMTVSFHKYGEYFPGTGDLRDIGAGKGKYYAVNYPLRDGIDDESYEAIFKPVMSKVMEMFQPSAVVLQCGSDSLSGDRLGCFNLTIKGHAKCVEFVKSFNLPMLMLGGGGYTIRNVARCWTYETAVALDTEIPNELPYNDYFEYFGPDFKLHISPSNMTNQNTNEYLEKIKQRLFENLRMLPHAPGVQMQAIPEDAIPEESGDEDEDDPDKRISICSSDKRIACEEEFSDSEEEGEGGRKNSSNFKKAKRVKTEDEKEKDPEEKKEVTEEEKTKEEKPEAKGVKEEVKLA", "assay": "Inhibition of recombinant human C-terminal His6-FLAG-tagged HDAC1 (1 to end residues) expressed in sf9 insect cells using Boc-Lys(acetyl)-AMC as substrate incubated for 30 mins by fluorescence assay", "how_it_was_run": "(§2)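 Two-step fluorogenic assay with recombinant HDAC1, 2, 3 or 6. Deacetylation of Boc-Lys(acetyl)-AMC is followed by trypsin conversion of the deacetylated product to a fluorescent signal.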"}, "A549": {"test_system": "A549", "assay": "Antiproliferative activity against human A549 cells assessed as reduction in cell viability after 48 hrs by MTT assay", "assay_type": "functional, cell-based", "details": "A549, 48 h", "how_it_was_run": "as §1"}, "K562": {"test_system": "K562", "assay": "Antiproliferative activity against human K562 cells assessed as reduction in cell viability after 48 hrs by MTT assay", "assay_type": "functional, cell-based", "details": "K562, 48 h", "how_it_was_run": "as §1"}, "[1]": {"biological_target": "T1, Vascular endothelial growth factor receptor 2 (Homo sapiens, UniProt P35968)", "T1 sequence (P35968 whole entry)": "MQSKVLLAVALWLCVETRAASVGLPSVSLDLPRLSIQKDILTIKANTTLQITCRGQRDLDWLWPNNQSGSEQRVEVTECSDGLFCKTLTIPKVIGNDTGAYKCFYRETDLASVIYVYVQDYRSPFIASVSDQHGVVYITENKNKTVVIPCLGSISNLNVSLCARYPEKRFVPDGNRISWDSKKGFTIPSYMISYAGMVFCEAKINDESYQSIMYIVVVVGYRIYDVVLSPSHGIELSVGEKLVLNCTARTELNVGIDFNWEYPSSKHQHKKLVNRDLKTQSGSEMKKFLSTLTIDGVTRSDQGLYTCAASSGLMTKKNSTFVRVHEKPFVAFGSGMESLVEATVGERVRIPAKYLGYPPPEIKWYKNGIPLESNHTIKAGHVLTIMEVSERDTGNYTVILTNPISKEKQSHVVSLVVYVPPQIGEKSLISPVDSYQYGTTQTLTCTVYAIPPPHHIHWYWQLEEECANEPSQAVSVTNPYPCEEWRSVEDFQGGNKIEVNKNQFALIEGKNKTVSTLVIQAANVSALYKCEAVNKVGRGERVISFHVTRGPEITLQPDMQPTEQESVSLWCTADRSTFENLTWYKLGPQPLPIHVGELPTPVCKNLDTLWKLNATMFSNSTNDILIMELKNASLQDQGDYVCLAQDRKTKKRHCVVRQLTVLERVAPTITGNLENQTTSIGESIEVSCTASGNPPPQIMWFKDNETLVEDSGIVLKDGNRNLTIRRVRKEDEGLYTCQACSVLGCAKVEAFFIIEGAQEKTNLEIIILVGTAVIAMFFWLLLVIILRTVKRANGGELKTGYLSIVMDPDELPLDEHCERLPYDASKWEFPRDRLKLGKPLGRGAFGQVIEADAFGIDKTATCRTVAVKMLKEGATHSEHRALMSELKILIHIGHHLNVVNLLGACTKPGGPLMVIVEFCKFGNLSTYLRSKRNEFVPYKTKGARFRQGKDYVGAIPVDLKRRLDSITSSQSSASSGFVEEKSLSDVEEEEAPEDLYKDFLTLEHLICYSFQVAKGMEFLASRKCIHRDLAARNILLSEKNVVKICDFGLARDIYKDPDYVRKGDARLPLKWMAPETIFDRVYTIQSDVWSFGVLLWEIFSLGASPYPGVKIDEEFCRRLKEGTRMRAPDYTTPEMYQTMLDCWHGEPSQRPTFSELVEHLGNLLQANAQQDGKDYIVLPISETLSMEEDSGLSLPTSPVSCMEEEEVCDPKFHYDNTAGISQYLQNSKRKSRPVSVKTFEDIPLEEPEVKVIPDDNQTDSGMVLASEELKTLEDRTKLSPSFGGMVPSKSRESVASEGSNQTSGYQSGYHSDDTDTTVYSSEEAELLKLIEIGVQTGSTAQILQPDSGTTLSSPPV", "assay": "Inhibition of human VEGFR2 in HUVEC cells assessed as reduction in VEGFR2 phosphorylation at 10 uM incubated for 30 mins by anti-phospho VEGF Tyr 1175 antibody based assay relative to control", "assay_type": "cell-based", "how_it_was_run": "(§3)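 HUVECs were seeded at 4000–5000 per well in DMEM with 10% FCS for 12 h, then held 24 h in serum. Compound (10 µM) was added with serum for 30 min at 37 °C. Cells were fixed in 4% formaldehyde and probed with anti-phospho-VEGFR Tyr1175 (1:1000), then an HRP secondary (1:5000). TMB signal was stopped with 2N H2SO4 and read at 450 nm. Percent inhibition is normalized to control.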"}, "[2]": {"biological_target": "T1, Vascular endothelial growth factor receptor 2", "assay": "Inhibition of human VEGFR2 in HUVEC cells assessed as reduction in VEGFR2 phosphorylation incubated for 30 mins by anti-phospho VEGF Tyr 1175 antibody based assay", "assay_type": "cell-based", "how_it_was_run": "as §3"}, "[3]": {"biological_target": "T2, Protein deacetylase HDAC6 (Homo sapiens, UniProt Q9UBN7)", "T2 sequence (Q9UBN7 whole entry)": "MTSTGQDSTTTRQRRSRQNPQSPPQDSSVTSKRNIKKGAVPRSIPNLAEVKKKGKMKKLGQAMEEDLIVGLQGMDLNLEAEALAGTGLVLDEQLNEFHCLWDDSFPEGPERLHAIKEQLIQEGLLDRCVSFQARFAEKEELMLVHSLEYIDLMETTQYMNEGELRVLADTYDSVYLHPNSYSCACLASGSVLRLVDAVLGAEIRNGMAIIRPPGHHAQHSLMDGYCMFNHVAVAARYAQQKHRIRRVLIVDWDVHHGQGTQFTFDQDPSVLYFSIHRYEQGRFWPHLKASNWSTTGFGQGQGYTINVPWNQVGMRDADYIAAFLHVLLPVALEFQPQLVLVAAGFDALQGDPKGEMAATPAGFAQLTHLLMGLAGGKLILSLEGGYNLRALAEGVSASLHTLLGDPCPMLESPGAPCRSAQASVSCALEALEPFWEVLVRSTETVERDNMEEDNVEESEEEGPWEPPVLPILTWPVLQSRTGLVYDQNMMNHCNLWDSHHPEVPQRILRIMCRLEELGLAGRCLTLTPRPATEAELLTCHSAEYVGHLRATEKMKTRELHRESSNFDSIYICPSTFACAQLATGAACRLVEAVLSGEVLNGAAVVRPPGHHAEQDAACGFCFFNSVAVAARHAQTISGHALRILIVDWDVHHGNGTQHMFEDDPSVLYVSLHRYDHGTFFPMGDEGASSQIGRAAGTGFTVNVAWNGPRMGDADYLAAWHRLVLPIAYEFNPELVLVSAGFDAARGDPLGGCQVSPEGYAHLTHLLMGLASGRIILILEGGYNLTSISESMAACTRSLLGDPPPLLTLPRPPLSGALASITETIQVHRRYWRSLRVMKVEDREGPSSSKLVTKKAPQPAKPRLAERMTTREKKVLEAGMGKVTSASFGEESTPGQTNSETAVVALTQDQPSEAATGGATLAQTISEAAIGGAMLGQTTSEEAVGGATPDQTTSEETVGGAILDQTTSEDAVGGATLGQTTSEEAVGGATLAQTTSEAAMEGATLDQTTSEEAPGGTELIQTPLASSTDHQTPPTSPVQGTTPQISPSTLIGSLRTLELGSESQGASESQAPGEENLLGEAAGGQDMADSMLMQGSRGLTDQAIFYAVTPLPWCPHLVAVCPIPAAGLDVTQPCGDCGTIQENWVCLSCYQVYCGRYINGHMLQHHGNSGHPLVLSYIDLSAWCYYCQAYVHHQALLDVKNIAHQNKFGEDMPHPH", "assay": "Inhibition of recombinant human HDAC6 using Boc-Lys(acetyl)-AMC as substrate incubated for 30 mins by fluorescence assay", "how_it_was_run": "as §2"}, "[4]": {"biological_target": "Histone deacetylase 3/Nuclear receptor corepressor 2 (HDAC3/NCoR2) (Homo sapiens, UniProt O15379)", "sequence (O15379 whole entry, the tested form may be a part)": "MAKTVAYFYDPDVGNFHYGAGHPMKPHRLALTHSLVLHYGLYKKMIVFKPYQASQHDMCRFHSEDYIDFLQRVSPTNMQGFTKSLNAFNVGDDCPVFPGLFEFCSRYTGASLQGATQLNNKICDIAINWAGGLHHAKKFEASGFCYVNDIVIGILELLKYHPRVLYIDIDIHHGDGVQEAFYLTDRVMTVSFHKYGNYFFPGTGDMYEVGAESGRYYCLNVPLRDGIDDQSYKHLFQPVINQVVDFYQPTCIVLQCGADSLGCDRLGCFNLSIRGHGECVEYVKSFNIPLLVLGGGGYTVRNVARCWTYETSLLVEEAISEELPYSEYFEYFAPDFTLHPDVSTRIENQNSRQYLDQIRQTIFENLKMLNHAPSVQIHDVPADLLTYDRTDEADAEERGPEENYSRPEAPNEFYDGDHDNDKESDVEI", "sequence (Q9Y618 whole entry, further chain, the tested form may be a part)": "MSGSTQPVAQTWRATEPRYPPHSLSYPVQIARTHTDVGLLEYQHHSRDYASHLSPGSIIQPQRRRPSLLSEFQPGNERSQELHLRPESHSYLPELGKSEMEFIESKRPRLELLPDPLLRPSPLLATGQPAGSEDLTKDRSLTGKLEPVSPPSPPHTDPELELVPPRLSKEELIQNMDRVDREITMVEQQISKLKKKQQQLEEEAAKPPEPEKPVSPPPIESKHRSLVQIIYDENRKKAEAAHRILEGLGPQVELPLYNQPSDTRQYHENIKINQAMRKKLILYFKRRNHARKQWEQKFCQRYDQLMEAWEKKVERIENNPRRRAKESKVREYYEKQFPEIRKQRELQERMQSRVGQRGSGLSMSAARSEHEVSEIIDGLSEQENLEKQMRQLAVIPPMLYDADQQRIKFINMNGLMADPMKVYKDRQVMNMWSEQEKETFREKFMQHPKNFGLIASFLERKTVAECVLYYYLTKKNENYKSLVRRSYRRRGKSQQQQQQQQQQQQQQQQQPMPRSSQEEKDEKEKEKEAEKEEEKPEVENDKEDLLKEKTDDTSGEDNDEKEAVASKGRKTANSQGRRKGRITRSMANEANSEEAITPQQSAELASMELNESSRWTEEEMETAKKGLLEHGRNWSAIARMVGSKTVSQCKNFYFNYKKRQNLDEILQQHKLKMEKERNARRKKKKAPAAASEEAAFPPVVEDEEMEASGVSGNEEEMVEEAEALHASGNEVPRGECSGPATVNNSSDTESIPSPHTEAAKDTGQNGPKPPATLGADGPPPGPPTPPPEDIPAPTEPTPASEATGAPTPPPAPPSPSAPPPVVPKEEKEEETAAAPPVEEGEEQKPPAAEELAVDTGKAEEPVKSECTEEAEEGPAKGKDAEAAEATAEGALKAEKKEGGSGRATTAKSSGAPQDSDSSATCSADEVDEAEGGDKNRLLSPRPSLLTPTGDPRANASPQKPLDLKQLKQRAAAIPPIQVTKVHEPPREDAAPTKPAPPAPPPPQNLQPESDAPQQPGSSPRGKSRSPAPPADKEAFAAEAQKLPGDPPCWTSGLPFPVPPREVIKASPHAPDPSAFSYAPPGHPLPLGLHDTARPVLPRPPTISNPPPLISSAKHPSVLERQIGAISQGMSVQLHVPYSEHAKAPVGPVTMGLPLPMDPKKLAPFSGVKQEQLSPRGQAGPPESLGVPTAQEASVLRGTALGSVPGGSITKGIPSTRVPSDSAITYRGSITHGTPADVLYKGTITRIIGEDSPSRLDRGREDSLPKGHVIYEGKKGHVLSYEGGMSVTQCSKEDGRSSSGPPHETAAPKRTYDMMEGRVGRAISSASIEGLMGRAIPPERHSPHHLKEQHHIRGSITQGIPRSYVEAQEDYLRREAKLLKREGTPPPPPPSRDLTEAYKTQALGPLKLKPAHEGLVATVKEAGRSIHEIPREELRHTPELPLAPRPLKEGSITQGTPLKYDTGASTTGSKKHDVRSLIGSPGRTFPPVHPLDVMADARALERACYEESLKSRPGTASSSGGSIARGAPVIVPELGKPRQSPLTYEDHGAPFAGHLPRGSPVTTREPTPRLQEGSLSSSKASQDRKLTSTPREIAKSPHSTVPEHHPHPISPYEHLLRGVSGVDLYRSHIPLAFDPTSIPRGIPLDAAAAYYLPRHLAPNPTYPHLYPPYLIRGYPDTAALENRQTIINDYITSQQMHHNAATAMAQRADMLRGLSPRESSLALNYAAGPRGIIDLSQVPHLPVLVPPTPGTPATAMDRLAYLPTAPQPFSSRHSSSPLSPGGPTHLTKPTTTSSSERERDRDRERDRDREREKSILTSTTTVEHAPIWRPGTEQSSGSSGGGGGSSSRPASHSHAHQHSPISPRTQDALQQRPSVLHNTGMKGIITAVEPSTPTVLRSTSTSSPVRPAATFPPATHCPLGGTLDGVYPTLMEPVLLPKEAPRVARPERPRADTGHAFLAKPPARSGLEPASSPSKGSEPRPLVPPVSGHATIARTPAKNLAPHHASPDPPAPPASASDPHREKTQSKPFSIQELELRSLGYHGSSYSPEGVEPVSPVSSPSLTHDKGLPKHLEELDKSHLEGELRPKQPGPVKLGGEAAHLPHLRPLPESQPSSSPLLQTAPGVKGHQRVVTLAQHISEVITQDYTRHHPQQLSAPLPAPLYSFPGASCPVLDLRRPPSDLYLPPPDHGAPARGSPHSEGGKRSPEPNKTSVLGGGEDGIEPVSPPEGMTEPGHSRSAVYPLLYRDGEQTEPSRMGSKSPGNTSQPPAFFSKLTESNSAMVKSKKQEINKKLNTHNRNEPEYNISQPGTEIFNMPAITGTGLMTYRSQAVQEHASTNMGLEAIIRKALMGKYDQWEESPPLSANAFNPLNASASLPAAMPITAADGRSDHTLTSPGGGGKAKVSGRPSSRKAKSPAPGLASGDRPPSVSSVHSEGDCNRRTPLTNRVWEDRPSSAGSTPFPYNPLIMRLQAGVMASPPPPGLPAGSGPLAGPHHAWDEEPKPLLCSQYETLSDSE", "assay": "Inhibition of C-terminal His-tagged recombinant human HDAC3 (1 to 428 residues)/N-terminal GST-tagged recombinant human NCoR2 (395 to 489 residues) co-expressed in baculovirus infected Sf9 cells using Boc-Lys(acetyl)-AMC as substrate incubated for 30 mins by fluorescence assay", "how_it_was_run": "as §2"}, "Gallus gallus": {"organism": "Gallus gallus", "assay": "Inhibition of angiogenesis in chicken chorioallantoic membrane assessed as reduction in number of branching capillaries at 1 to 10 ug/ul after 12 days in presence of human VEGF by stereomicroscopic analysis", "details": "Embryo, dose 1-10 µg/microl, time 12.0 day"}, "HT-29": {"test_system": "HT-29", "assay": "Antiproliferative activity against human HT-29 cells assessed as reduction in cell viability after 48 hrs by MTT assay", "assay_type": "functional, cell-based", "details": "HT-29, 48 h", "how_it_was_run": "as §1"}, "Histone deacetylase 4": {"biological_target": "Histone deacetylase 4 (Homo sapiens, UniProt P56524)", "assay": "Binding affinity to recombinant human N-terminal His6-SUMO-tagged C-terminal SII-tagged HDAC4 expressed in Escherichia coli (BL21) DE3 pLysS cells assessed as melting temperature at 100 uM for 15 mins by thermal shift assay", "how_it_was_run": "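HDAC4 catalytic domain (His6-SUMO/SII, E. coli) at 3 µM was mixed with 100 µM compound in DMSO and held 15 min at 30 °C, then 60 min more at 30 °C. Temperature was stepped by 2 °C with 10 min holds and samples were taken at each step. Samples were centrifuged at 18000g, 4 °C, and the soluble protein was run on SDS-PAGE. Band intensities were fitted to a logistic function, and Tm is the inflection point.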"}},
  "note": "Active and inactive are the calls of the source. The calls are words filed in the database; no cut-off is given here.",
  "data": [
    {"smiles": "O=C1NC(=O)/C(=C\\c2ccc(OCC(=O)N3N=C(c4ccc(F)cc4)CC3c3ccco3)cc2)S1", "note": "(centres undefined)", "values": [
      {"measurement": "IC50", "setting": "MCF7", "value": 28.4, "unit": "µM"},
      {"measurement": "IC50", "setting": "Histone deacetylase 1", "value": "> 50", "unit": "µM"},
      {"measurement": "IC50", "setting": "A549", "value": 19.5, "unit": "µM"},
      {"measurement": "IC50", "setting": "K562", "value": 46.3, "unit": "µM"},
      {"measurement": "inhibition", "setting": "[1]", "value": 56.7, "unit": "%"},
      {"measurement": "IC50", "setting": "[2]", "value": 5, "unit": "µM"},
      {"measurement": "IC50", "setting": "[3]", "value": 7.6, "unit": "µM"},
      {"measurement": "IC50", "setting": "[4]", "value": "> 50", "unit": "µM"},
      {"measurement": "inhibition", "setting": "Gallus gallus", "value": "Active"},
      {"measurement": "IC50", "setting": "HT-29", "value": 18.8, "unit": "µM"}
    ]},
    {"smiles": "O=C1NC(=O)/C(=C\\c2ccc(OCC(=O)N3N=C(c4ccc(F)cc4)CC3c3ccc(Cl)c(Cl)c3)cc2)S1", "note": "(centres undefined)", "values": [
      {"measurement": "IC50", "setting": "Histone deacetylase 1", "value": 11, "unit": "µM"},
      {"measurement": "Tm", "setting": "Histone deacetylase 4", "value": 57.3, "unit": "°C"},
      {"measurement": "inhibition", "setting": "[1]", "value": 22.4, "unit": "%"},
      {"measurement": "IC50", "setting": "[3]", "value": 13, "unit": "µM"},
      {"measurement": "IC50", "setting": "[4]", "value": 11, "unit": "µM"}
    ]},
    {"smiles": "O=C1NC(=O)/C(=C\\c2ccc(OCC(=O)N3N=C(c4ccccc4)CC3c3ccc(Cl)c(Cl)c3)cc2)S1", "note": "(centres undefined)", "values": [
      {"measurement": "IC50", "setting": "Histone deacetylase 1", "value": 4.9, "unit": "µM"},
      {"measurement": "Tm", "setting": "Histone deacetylase 4", "value": 56.7, "unit": "°C"},
      {"measurement": "IC50", "setting": "[3]", "value": 39, "unit": "µM"},
      {"measurement": "IC50", "setting": "[4]", "value": 9.1, "unit": "µM"}
    ]}
  ]
}
